One assay relates to KB/VCR (human). The note with it: 4 to 16 uM.
For assay [1], the system named is KB. In words: Potentiation of vincristine-induced cytotoxicity against human KB cells at 16 uM after 48 hrs by MTT assay. In kind it is functional. The essentials: (§1)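 Cells were exposed for 48 h to VCR or ADR alone, or to VCR or ADR combined with a fixed concentration of modulator. Verapamil (16 µM) served as the reference agent. […] RF = IC50 of drug alone / IC50 with modulator. Means ± SD of three experiments.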
(In general: Tetrazolium assays rely on reduction of a dye to a coloured formazan, in cell work by metabolically active cells.)

For assay [2], the system named is KB/VCR. In words: Reversal of P-glycoprotein-mediated vincristine-resistance in human KB/VCR cells expressing Pgp assessed as ratio of vincristine IC50 to vincristine IC50 in presence of compound at 16 uM after 48 hrs by MTT assay. It is filed as cell-based. The method in brief: as §1
Assay [3] deals with KB/VCR. In words: Reversal of P-glycoprotein-mediated vincristine-resistance in human KB/VCR cells expressing Pgp assessed as ratio of adriamycin IC50 to adriamycin IC50 in presence of compound at 16 uM after 48 hrs by MTT assay. In kind it is cell-based. The essentials:
as §1

The test system of assay [4] is KB. The assay can be described thus: Potentiation of adriamycin-induced cytotoxicity against human KB cells at 16 uM after 48 hrs by MTT assay. It is filed as functional. The essentials: as §1
Assay [5] deals with KB. The assay can be described thus: Cytotoxicity against human KB cells after 48 hrs by MTT assay. In kind it is functional, cell-based.
In assay [6] the test system is KB/VCR. The assay can be described thus: Reversal of P-glycoprotein-mediated vincristine-resistance in human KB/VCR cells expressing Pgp assessed as ratio of vincristine IC50 to vincristine IC50 in presence of compound at 8 uM after 48 hrs by MTT assay. In kind it is cell-based. The method in brief:
(§2)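 Cells were exposed for 48 h to VCR or ADR alone, or to VCR or ADR combined with a fixed concentration of modulator. RF = IC50 of drug alone / IC50 with modulator. Means ± SD of three experiments.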

Assay [7] deals with KB/VCR. In words: Reversal of P-glycoprotein-mediated vincristine-resistance in human KB/VCR cells expressing Pgp assessed as ratio of vincristine IC50 to vincristine IC50 in presence of compound at 4 uM after 48 hrs by MTT assay. It is filed as cell-based. The method in brief:
as §2

Assay [8] in a line: Cytotoxicity against human KB/VCR cells expressing Pgp after 48 hrs by MTT assay. It is filed as functional, cell-based. The essentials:
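KB/VCR cells were kept in 200 ng/mL VCR and moved to drug-free medium for at least one week before use. Cells were exposed to graded compound concentrations for 48 h, with DMSO-treated cells as controls. Viability was read by MTT. IC50 values are means of three experiments.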

Assay [9] concerns KB. In words: Potentiation of adriamycin-induced cytotoxicity against human KB cells at 4 uM after 48 hrs by MTT assay. In kind it is functional. The method in brief: as §1
The subject of assay [10] is KB/VCR. The assay can be described thus: Induction of apoptosis in human KB/VCR cells expressing Pgp assessed as up-regulation of Bax expression at 16 uM after 48 hrs by Western blotting. In kind it is functional, cell-based. The method in brief:
(§3)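 KB/VCR cells were treated for 48 h with modulator (16 µM), VCR (0.2 µM), or both. Cells were lysed in RIPA buffer containing protease and phosphatase inhibitors. Protein was separated by SDS–PAGE and transferred to PVDF. Membranes were blocked in 5% milk/TBST and probed overnight with anti-Bcl-2 or anti-Bax, then an HRP secondary. GAPDH served as loading control, with ECL detection.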
(In western blotting, separated proteins are transferred to a membrane and probed.)

Assay [11] concerns KB/VCR. In words: Induction of apoptosis in human KB/VCR cells expressing Pgp assessed as morphological changes using DAPI staining at 16 uM after 48 hrs by fluorescence microscopic analysis. In kind it is functional, cell-based. The method in brief:
(§4)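 KB/VCR cells were treated for 48 h with modulator (16 µM), VCR (0.2 µM), or both. Cells were fixed in 4% paraformaldehyde for 10 min, permeabilized with 0.1% Triton X-100, and stained with DAPI (1:2000) for 10 min. Condensed or fragmented nuclei were scored by fluorescence microscopy.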

The test system of assay [12] is KB. In words: Potentiation of vincristine-induced cytotoxicity against human KB cells at 4 uM after 48 hrs by MTT assay. In kind it is functional. The essentials:
as §1

Assay [13] has as its system KB/VCR. In words: Reversal of P-gp-mediated multidrug-resistance in human KB/VCR cells assessed as increase in intracellular rhodamine-123 accumulation after 1 hr by flow cytometry relative to control. In kind it is cell-based. The method in brief: (§5)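 Cells were pretreated with modulator at 4, 8 or 16 µM, or DMSO, for 1 h. Rh123 (5 µM) was then added for a further 1 h at 37 °C in the dark. Cells were washed and resuspended in ice-cold PBS. Rh123 fluorescence was read by flow cytometry using 488 nm excitation and a 530 nm band-pass filter. Means ± SD of three independent experiments, compared with DMSO-treated cells.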
A general note: A flow cytometer gives signals particle by particle.

Assay [14] deals with KB/VCR. The assay can be described thus: Reversal of P-glycoprotein-mediated vincristine-resistance in human KB/VCR cells expressing Pgp assessed as ratio of adriamycin IC50 to adriamycin IC50 in presence of compound at 4 uM after 48 hrs by MTT assay. In kind it is cell-based. The essentials: as §1
Assay [15] deals with KB. The assay can be described thus: Potentiation of adriamycin-induced cytotoxicity against human KB cells at 8 uM after 48 hrs by MTT assay. It is filed as functional. The essentials: as §1
The test system of assay [16] is KB/VCR. The assay can be described thus: Inhibition of P-gp-mediated rhodamine-123 efflux in human KB/VCR cells at 6 uM after 1 hr by flow cytometry. It is filed as cell-based. The method in brief:
(§6)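 For efflux, cells were loaded with 5 µM Rh123 together with modulator or verapamil for 60 min at 37 °C. Cells were washed three times in Rh123-free medium and collected at 15, 30, 45, 60, 90 and 120 min after wash-out. They were resuspended in ice-cold PBS, and remaining Rh123 fluorescence was measured by flow cytometry.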

Assay [17] has as its system KB/VCR. In words: Induction of apoptosis in human KB/VCR cells expressing Pgp assessed as down-regulation of Bcl-2 expression at 16 uM after 48 hrs by Western blotting. It is filed as functional, cell-based. The essentials:
as §3

Assay [18] relates to KB/VCR. The assay can be described thus: Inhibition of P-gp-mediated rhodamine-123 efflux in human KB/VCR cells at 6 uM after 2 hrs by flow cytometry. In kind it is cell-based. The method in brief:
as §6

Assay [19] concerns KB. The assay can be described thus: Induction of rhodamine-123 accumulation in human KB cells at […] after 1 hr by flow cytometry. In kind it is functional, cell-based. The essentials: as §5
Assay [20] concerns KB/VCR. The assay can be described thus: Reversal of P-glycoprotein-mediated vincristine-resistance in human KB/VCR cells expressing Pgp assessed as ratio of adriamycin IC50 to adriamycin IC50 in presence of compound at 8 uM after 48 hrs by MTT assay. It is filed as cell-based. The essentials: as §1
In assay [21] the test system is KB. In words: Potentiation of vincristine-induced cytotoxicity against human KB cells at 8 uM after 48 hrs by MTT assay. It is filed as functional. The method in brief: as §1
In assay [22] the test system is KB/VCR. The assay can be described thus: Reversal of P-glycoprotein-mediated vincristine-resistance in human KB/VCR cells expressing Pgp assessed as ratio of vincristine IC50 to vincristine IC50 in presence of compound at 4 uM after 48 hrs by MTT assay.
Assay [23] concerns KB/VCR. In words: Reversal of P-gp-mediated multidrug-resistance in human KB/VCR cells assessed as increase in intracellular adriamycin accumulation at 8 uM after 1 hr by flow cytometry relative to control. It is filed as cell-based. The essentials: (§7)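 Cells were incubated with ADR at 3 µg/mL, alone or with modulator at 4, 8 or 16 µM, for 1 h at 37 °C. The reaction was stopped in an ice-water bath, and cells were washed twice with ice-cold PBS. Intracellular ADR fluorescence was measured by flow cytometry as mean intensity and expressed relative to DMSO-treated control cells.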

Assay [24] relates to KB. The assay can be described thus: Induction of adriamycin accumulation in human KB cells at […] after 1 hr by flow cytometry. It is filed as functional, cell-based. The method in brief: as §7
Assay [25] deals with KB/VCR. In words: Reversal of P-gp-mediated multidrug-resistance in human KB/VCR cells assessed as increase in intracellular adriamycin accumulation at 16 uM after 1 hr by flow cytometry relative to control. In kind it is cell-based. The method in brief:
as §7

The subject of assay [26] is KB/VCR. In words: Reversal of P-gp-mediated multidrug-resistance in human KB/VCR cells assessed as increase in intracellular adriamycin accumulation at 4 uM after 1 hr by flow cytometry relative to control. In kind it is cell-based. The essentials: as §7
Assay [27] has as its system KB/VCR. In words: Induction of apoptosis in human KB/VCR cells expressing Pgp assessed as up-regulation of Bax expression at 0.2 uM after 48 hrs by Western blotting. It is filed as functional, cell-based. The essentials:
as §3

The subject of assay [28] is KB/VCR. In words: Induction of apoptosis in human KB/VCR cells expressing Pgp assessed as down-regulation of Bcl-2 expression at 0.2 uM after 48 hrs by Western blotting. It is filed as functional, cell-based. The method in brief: as §3
For assay [29], the system named is KB/VCR. In words: Induction of apoptosis in human KB/VCR cells expressing Pgp assessed as morphological changes using DAPI staining at 0.2 uM after 48 hrs by fluorescence microscopic analysis. It is filed as functional, cell-based. The method in brief:
as §4

Six compounds from ChEMBL document CHEMBL1240517, “Bisbibenzyl derivatives sensitize vincristine-resistant KB/VCR cells to chemotherapeutic agents by retarding P-gp activity” (Bioorg Med Chem, 2010) can be followed below.

SMILES strings stand for the structures. “And” between values parts separate entries of the source, which are not always exact repeats. Identical values can stand only once. The source made the active and inactive calls. The rule behind the calls is not given here.

Turning to `COc1ccc(CCN(C)CCCC(C#N)(c2ccc(OC)c(OC)c2)C(C)C)cc1OC` (stereo unspecified), the inhibition entry in the assay on KB/VCR (human) was “inactive”. Further, the “fold change (FC)” value amounted to 1.29 with KB [1], 8.85 in the assay with KB/VCR [2], 5.32 in the assay with KB/VCR [3] and 1.06 in the assay with KB [4].

What is called IC50 is the midpoint of a concentration-inhibition curve. A low value points to higher potency. Take `Oc1ccc2cc1Oc1ccc(cc1)/C=C/c1cccc(O)c1Oc1cccc(c1)CC2` [DEHYDROMARCHANTIN C]: the IC50 in the assay with KB [5] was 84 µM; in assay [8] (Homo sapiens, KB/VCR, 48 h), 86.9 µM. Further, the fold change (FC) in the assay on KB/VCR [6] turned out to be 3.51; in the assay with KB/VCR [7] it was 2.16; in the assay on KB/VCR [2] it was 5.95.

As to `COc1ccc2cc1Oc1ccc(cc1)CCc1cccc(OC)c1Oc1cccc(c1)CC2` [DIMETHYL ETHER MARCHANTIAN C], the “fold change (FC)” value was 1.02 in the assay on KB [9]; 2.57 and 6.76 with KB/VCR [6]; 1.17 in the assay on KB [12]; 1.54 in the assay on KB [1]; 3.96 with KB/VCR [14]; 4.78 with KB/VCR [7]. Besides, the fold change (FC) in the assay on KB/VCR [2] was 7.53; in the assay on KB [15], 1.15; in the assay on KB/VCR [3] it was 6.06; in the assay with KB/VCR [20], 4.2; in the assay on KB [4], 0.91; with KB [21] it was 1.33. For the same compound, the result in the assay with KB/VCR [10], with KB/VCR [11], with KB/VCR [17] and in the assay with KB [19] was inactive. For the same compound, the 50% inhibitory concentration (IC50) in the assay on KB [5] was 94.9 µM; in assay [8] (Homo sapiens, KB/VCR, 48 h), 95.4 µM. The Activity entry with KB/VCR [13] was “Dose-dependent effect”. In addition, the inhibition result in the assay with KB/VCR [16] is “Active”. Besides, the inhibition result in the assay on KB/VCR [18] is “inactive”.

Compound `COc1ccc2cc1Oc1ccc(cc1)/C=C/c1cccc(OC)c1Oc1cccc(c1)CC2` [DIMETHYLETHER DEHYDROMARCHANTIN C] came in with a half-inhibitory concentration (IC50) with KB [5] of 93.5 µM. Also, the figures for the fold change (FC) in the assay with KB/VCR [2] and in the assay with KB/VCR [22] were 3.1 and 2.47, respectively.

In the case of `COc1cccc2c1C(=O)c1c(O)c3c(c(O)c1C2=O)C[C@@](O)(C(=O)CO)C[C@@H]3O[C@H]1C[C@H](N)[C@H](O)[C@H](C)O1.Cl` [DOXORUBICIN HYDROCHLORIDE], the IC50 is 1.66 mg/L in the assay on KB [5] and 49.7 mg/L in [8] (Homo sapiens, KB/VCR, 48 h). Moreover, the fold change (FC) in the assay on KB/VCR [23] was 2.8; in the assay on KB/VCR [25], 5.7; with KB/VCR [26], 2.1. Also, the outcome with KB [24] was inactive.

On to `CC[C@]1(O)C[C@H]2CN(CCc3c([nH]c4ccccc34)[C@@](C(=O)OC)(c3cc4c(cc3OC)N(C=O)[C@H]3[C@@](O)(C(=O)OC)[C@H](OC(C)=O)[C@]5(CC)C=CCN6CC[C@]43[C@@H]65)C2)C1` [VINCRISTINE], for which the half-inhibitory concentration (IC50) was 0.00607 µM in the assay with KB [5]; 1.48 µM in assay [8] (Homo sapiens, KB/VCR, 48 h); 1.49 µM in assay [8] (kb/vcr). For the same compound, the outcome in the assay with KB/VCR [27], in the assay on KB/VCR [28] and in the assay with KB/VCR [29] was inactive.
